Experimental data: paper PMC4401318 (ACS Chemical Neuroscience, 2015)
Entries after “also recorded” stand apart in the source; their conditions may differ. Marks after values point to notes of the source that are not given here.

Key:
DOP receptor [1] = target: T1, DOP receptor (Homo sapiens, UniProt P41143); assay: Radioligand competition binding, DOP
KOP receptor [2] = target: T2, KOP receptor (Homo sapiens, UniProt P41145); assay: biochemical
KOP receptor [3] = target: T2, KOP receptor; assay: Radioligand competition binding, KOP
MOP receptor [4] = target: T3, MOP receptor (Homo sapiens, UniProt P35372); assay: biochemical
NOP receptor [5] = target: T4, NOP receptor (Homo sapiens, UniProt P41146); assay: [35S]GTPγS binding stimulation; type: biochemical; conditions: for intrinsic (agonist) activity in [35S]GTPγS assay at any of the opioid receptors: NOP, KOP, MOP and DOP, up to 10 μM; for [35S]GTPγS NOP % stim: compared to standard agonist N/OFQ
DOP receptor [6] = target: T1, DOP receptor; assay: [35S]GTPγS binding stimulation; type: biochemical; conditions: for [35S]GTPγS DOP % stim: compared to standard agonist DPDPE
DOP receptor [7] = target: T1, DOP receptor; assay: Inhibition of agonist-stimulated [35S]GTPγS binding, DOP; type: biochemical
NOP receptor [8] = target: T4, NOP receptor; assay: Radioligand competition binding, NOP
MOP receptor [9] = target: T3, MOP receptor; type: biochemical
KOP receptor [10] = target: T2, KOP receptor; assay: Inhibition of agonist-stimulated [35S]GTPγS binding, KOP; type: biochemical; conditions: agonist U69,593 concentration-response curves; listed as AT-076
Procedure, shortened: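 CHO cells stably expressing human KOP cDNA, grown in DMEM/10% FBS with 0.4 mg/mL G418. Membranes were washed into 20 mM HEPES, 10 mM MgCl2, 100 mM NaCl, pH 7.4. Membranes (8–15 μg protein) were incubated 60 min at 25 °C with 50 pM [35S]GTPγS and 10 μM GDP. U69,593 concentration–response curves were run at several fixed test-compound concentrations. Binding was read by filtration and scintillation counting. Antagonism type was assigned by Schild regression.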

NOP receptor [11] = target: T4, NOP receptor; assay: Inhibition of agonist-stimulated [35S]GTPγS binding, NOP; type: biochemical; conditions: for nature of antagonism at NOP: agonist nociceptin concentration-response curves
MOP receptor [12] = target: T3, MOP receptor; conditions: cited from earlier work
DOP receptor [13] = target: T1, DOP receptor; conditions: agonist DPDPE; ref 4b; cited from earlier work
KOP receptor [14] = target: T2, KOP receptor; conditions: agonist U69,593; ref 4b; cited from earlier work

SMILES | Ki (DOP receptor [1]) [nM] | EC50 (KOP receptor [2]) [nM] | [35S]GTPγS KOP % stim (KOP receptor [2]) [%] | Ki (KOP receptor [3]) [nM] | EC50 (MOP receptor [4]) [nM] | [35S]GTPγS MOP % stim (MOP receptor [4]) [%] | EC50 (NOP receptor [5]) [nM] | intrinsic (agonist) activity in [35S]GTPγS assay at any of the opioid receptors (NOP receptor [5]) | [35S]GTPγS NOP % stim (NOP receptor [5]) [%] | [35S]GTPγS DOP % stim (DOP receptor [6]) [%] | further results
C[C@H]1CN(C2CCCCCCC2)CC[C@@]1(C)c1cccc(O)c1 [Compound 3, 3-((3R,4R)-1-Cyclooctyl-3,4-dimethylpiperidin-4-yl)phenol] | 2910 ± 834 | > 10000 | 0 | 68.1 ± 2.21 | – | – | – | – | – | – | –
C[C@H]1CN(C[C@H]2Cc3ccc(O)cc3CN2)CC[C@@]1(C)c1cccc(O)c1 [Compound 4, (R)-3-(((3R,4R)-4-(3-Hydroxyphenyl)-3,4-dimethylpiperidin-1-yl)methyl)-1,2,3,4-tetrahydroisoquinolin-7-ol] | 205 | – | – | 410 ± 130 | > 10000 | 0 | – | – | – | – | –
C[C@H]1CN(C[C@H]2Cc3ccccc3CN2)CC[C@@]1(C)c1cccc(O)c1 [Compound 5, 3-((3R,4R)-3,4-Dimethyl-1-(((R)-1,2,3,4-tetrahydroisoquinolin-3-yl)methyl)piperidin-4-yl)phenol] | 38.8 ± 9.9 | > 10000 | 0 | 19.5 ± 6.6 | > 10000 | 0 | > 10000 | no intrinsic activity | 0 | 0 | EC50 (DOP receptor [6]): > 10000 nM
CC(C)[C@@H](CN1CCC(c2cccc(O)c2)CC1)NC(=O)[C@H]1Cc2ccc(O)cc2CN1 [Compound 6, (R)-7-Hydroxy-N-((S)-1-(4-(3-hydroxyphenyl)piperidin-1-yl)-3-methylbutan-2-yl)-1,2,3,4-tetrahydroisoquinoline-3-carboxamide] | – | > 10000 | 0 | – | > 10000 | 0 | – | no intrinsic (agonist) activity | 0 | 0 | Kb (DOP receptor [7]): 24.9 ± 13 nM; nature of antagonism at DOP (DOP receptor [7]; agonist DPDPE concentration-response curves, listed as AT-076): competitive antagonist; also recorded: competitive antagonism; increase in NOP binding affinity compared with JDTic (NOP receptor [8]; ratio of Ki): 10 fold; Ke more potent than that of JDTic (MOP receptor [9]; at the MOP and DOP receptors): 3–6 fold; nature of antagonism at MOP (MOP receptor [9]; listed as AT-076): competitive antagonist; also recorded: competitive antagonism; EC50 (DOP receptor [6]): > 10000 nM; nature of antagonism at KOP (KOP receptor [10]): noncompetitive antagonist profile; also recorded: insurmountable antagonism; nature of antagonism at NOP (NOP receptor [11]; listed as AT-076): noncompetitive antagonist profile; also recorded: insurmountable antagonism
CC(C)[C@@H](CN1CCC(c2cccc(O)c2)CC1)NC(=O)[C@H]1Cc2ccccc2CN1 [Compound 7, (R)-N-((S)-1-(4-(3-Hydroxyphenyl)piperidin-1-yl)-3-methylbutan-2-yl)-1,2,3,4-tetrahydroisoquinoline-3-carboxamide] | 1400 ± 111 | > 10000 | 0 | 100 ± 0.9 | – | – | > 10000 | – | 7.0 ± 3.2 | – | –
CC(C)[C@@H](CN1CCC(c2ccccc2)CC1)NC(=O)[C@H]1Cc2ccc(O)cc2CN1 [Compound 8, (R)-7-Hydroxy-N-((S)-3-methyl-1-(4-phenylpiperidin-1-yl)butan-2-yl)-1,2,3,4-tetrahydroisoquinoline-3-carboxamide] | > 10000 | 408 ± 41 | 72.3 ± 4 | 2.15 ± 0.82 | – | 0 | 53.3 ± 12.1 | – | 18.3 ± 1.3 | – | Ki (NOP receptor [8]): 10.9 ± 2.14 nM
CC(C)[C@@H](CN1CC[C@@](C)(c2cccc(O)c2)[C@@H](C)C1)NC(=O)[C@H]1Cc2ccc(O)cc2CN1 [JDTic, (3R)-7-hydroxy-N-((1S)-1-{[(3R,4R)-4-(3-hydroxyphenyl)-3,4-dimethyl-1-piperidinyl]methyl}-2-methylpropyl)-1,2,3,4-tetrahydro-3-isoquinolinecarboxamide, reference compound] | – | – | 0 | – | – | 0 | > 10000 | no intrinsic activity | 0 | 0 | Ke MOP (antagonist potency) (MOP receptor [12]): 3.41 ± 0.36 ^f nM; intrinsic activity in [35S]GTPγS functional assay at NOP (NOP receptor [5]; compound alone): no intrinsic activity; Ke DOP (antagonist potency) (DOP receptor [13]): 79.3 ± 9.3 ^f nM; Ke KOP (antagonist potency) (KOP receptor [14]): 0.01 ± 0.00 ^f nM; Kb (NOP receptor [11]): 680.2 ± 2.35 nM; nature of antagonism at NOP (NOP receptor [11]): noncompetitive antagonism
Cc1cccc2c1CC[C@H](CN1CCC(c3c(Cl)cccc3Cl)CC1)C[C@@H]2O [SB-612111, (−)-cis-1-methyl-7-[[4-(2,6-dichlorophenyl)piperidin-1-yl]methyl]-6,7,8,9-tetrahydro-5H-benzocyclohepten-5-ol, reference compound] | – | – | – | – | – | – | – | – | 0 | – | –
